Experimental data as given in ChEMBL document CHEMBL1926651, “Design, synthesis, antiviral and cytostatic evaluation of novel isoxazolidine nucleotide analogues with a 1,2,3-triazole linker” (Eur J Med Chem, 2012).
Active and inactive are the calls of the source. No cut-off for these calls is given here.

Legend:
Human alphaherpesvirus 1 [1] = test: Antiviral activity against Herpes simplex virus 1 KOS infected in human HEL cells assessed as inhibition of viral plaque formation at 250 uM; type: functional, organism-based
Outline: (§1)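 Confluent host cell monolayers were inoculated with 100 CCID50 of virus in the presence of test compound at serial dilutions (250, 50, 10, … μM). Viral cytopathicity was scored once it reached completion in untreated virus-infected controls.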

Human alphaherpesvirus 2 = test: Antiviral activity against Herpes simplex virus 2 G infected in human HEL cells assessed as inhibition of viral plaque formation at 250 uM; type: functional, organism-based; details: strain G
Human alphaherpesvirus 1 [2] = test: Antiviral activity against thymidine kinase-deficient acv-resistant Herpes simplex virus 1 KOS infected in human HEL cells assessed as inhibition of viral plaque formation at 250 uM; type: functional, organism-based
Vaccinia virus = test: Antiviral activity against Vaccinia virus infected in human HEL cells assessed as inhibition of viral plaque formation at 250 uM; type: functional, organism-based; details: Orthopoxvirus vaccinia; outline: as §1
[3] = test system: Vesicular stomatitis virus; test: Antiviral activity against Vesicular stomatitis virus infected in human HEL cells assessed as inhibition of viral plaque formation at 250 uM; type: functional, organism-based; outline: as §1
Human betaherpesvirus 5 [4] = test: Antiviral activity against Human cytomegalovirus AD169 infected in human HEL cells assessed as inhibition of viral plaque formation at 250 uM; type: functional, organism-based
Human betaherpesvirus 5 [5] = test: Antiviral activity against Human cytomegalovirus Davis infected in human HEL cells assessed as inhibition of viral plaque formation at 250 uM; type: functional, organism-based
Human alphaherpesvirus 3 [6] = test: Antiviral activity against thymidine kinase-positive Varicella Zoster virus Oka infected in human HEL cells assessed as inhibition of viral plaque formation at 250 uM; type: functional, cell-based; details: strain Oka vaccine
Human alphaherpesvirus 3 [7] = test: Antiviral activity against thymidine kinase-deficient Varicella Zoster virus 07/1 infected in human HEL cells assessed as inhibition of viral plaque formation at 250 uM; type: functional, organism-based
Human respirovirus 3 = test: Antiviral activity against Parainfluenza-3 virus infected in african green monkey Vero cells assessed as inhibition of viral plaque formation at 250 uM; type: functional, organism-based; outline: as §1
[8] = test system: Mammalian orthoreovirus 1; test: Antiviral activity against Reovirus-1 infected in african green monkey Vero cells assessed as inhibition of viral plaque formation at 250 uM; type: functional, organism-based; outline: as §1
Sindbis virus = test: Antiviral activity against Sindbis virus infected in african green monkey Vero cells assessed as inhibition of viral plaque formation at 250 uM; type: functional, organism-based; outline: as §1
Coxsackievirus B4 [9] = test: Antiviral activity against Coxsackievirus B4 infected in african green monkey Vero cells assessed as inhibition of viral plaque formation at 250 uM; type: functional, organism-based; outline: as §1
Punta Toro virus = test: Antiviral activity against Punta Toro virus infected in african green monkey Vero cells assessed as inhibition of viral plaque formation at 250 uM; type: functional, organism-based
[10] = test system: Vesicular stomatitis virus; test: Antiviral activity against Vesicular stomatitis virus infected in human Hela cells assessed as inhibition of viral plaque formation at 250 uM; type: functional, organism-based
Coxsackievirus B4 [11] = test: Antiviral activity against Coxsackievirus B4 infected in human HeLa cells assessed as inhibition of viral plaque formation at 250 uM; type: functional, organism-based; outline: as §1
[12] = test system: Respiratory syncytial virus; test: Antiviral activity against Respiratory syncytial virus infected in human HeLa cells assessed as inhibition of viral plaque formation at 250 uM; type: functional, organism-based; outline: as §1
Felid alphaherpesvirus 1 = test: Antiviral activity against Felid herpesvirus 1 infected in CrFK cells assessed as inhibition of viral plaque formation at 250 uM; type: functional, organism-based; outline: as §1
Feline coronavirus = test: Antiviral activity against Feline coronavirus infected in CrFK cells assessed as inhibition of viral plaque formation at 250 uM; type: functional, organism-based; outline: as §1
[13] = test system: Human immunodeficiency virus 2; test: Antiviral activity against Human immunodeficiency virus 2 infected in human CEM cells assessed as inhibition of virus-induced giant cell formation after 4 days by microscopic analysis; type: functional, organism-based; details: CCRF-CEM
Outline: (§2)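 CEM cells at about 3 × 10⁵ cells/cm³ were infected with 100 CCID50/mL of HIV-1(IIIB) or HIV-2(ROD), then seeded into wells holding test compound dilutions. After 4 days at 37 °C, virus-induced giant cell formation was scored microscopically.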

[14] = test system: Human immunodeficiency virus 1; test: Antiviral activity against Human immunodeficiency virus 1 infected in human CEM cells assessed as inhibition of virus-induced giant cell formation after 4 days by microscopic analysis; type: functional, organism-based; details: CCRF-CEM; outline: as §2
HEL = test: Cytotoxicity against human HEL cells 3 days by coulter counting; type: functional; details: 72 h
Outline: (§3)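 Cells were suspended at 300,000–500,000 cells/mL and added 1:1 to compound dilutions. Incubation was at 37 °C, 2 days for L1210 and 3 days for CEM, HeLa and HEL. Cells were counted with a Coulter counter. CC50 is the concentration inhibiting cell proliferation by 50%.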

HeLa = test: Cytotoxicity against human HeLa cells 3 days by coulter counting; type: functional; details: 72 h; outline: as §3
CCRF-CEM = test: Cytotoxicity against human CEM cells 3 days by coulter counting; type: functional; details: 72 h; outline: as §3
L1210 = test: Cytotoxicity against mouse L1210 cells 2 days by coulter counting; type: functional; details: L1210, 48 h; outline: as §3

Compound: CCOP(=O)(OCC)[C@@H]1C[C@@H](n2cc(-c3nccn3C)nn2)ON1C
- Activity (Human alphaherpesvirus 1 [1]): inactive
- Activity (Human alphaherpesvirus 2): inactive
- Activity (Human alphaherpesvirus 1 [2]): inactive
- Activity (Vaccinia virus): inactive
- Activity [3]: inactive
- Activity (Human betaherpesvirus 5 [4]): inactive
- Activity (Human betaherpesvirus 5 [5]): inactive
- Activity (Human alphaherpesvirus 3 [6]): inactive
- Activity (Human alphaherpesvirus 3 [7]): inactive
- Activity (Human respirovirus 3): inactive
- Activity [8]: inactive
- Activity (Sindbis virus): inactive
- Activity (Coxsackievirus B4 [9]): inactive
- Activity (Punta Toro virus): inactive
- Activity [10]: inactive
- Activity (Coxsackievirus B4 [11]): inactive
- Activity [12]: inactive
- Activity (Felid alphaherpesvirus 1): inactive
- Activity (Feline coronavirus): inactive
- Activity [13]: inactive
- Activity [14]: inactive
- CC50 (HEL): > 100 µM
- CC50 (HeLa): > 250 µM
- CC50 (CCRF-CEM): > 250 µM
- CC50 (L1210): ≥ 250 µM

Compound: CCOP(=O)(OCC)[C@@H]1C[C@H](n2cc(-c3nccn3C)nn2)ON1C
- Activity (Human alphaherpesvirus 1 [1]): inactive
- Activity (Human alphaherpesvirus 2): inactive
- Activity (Human alphaherpesvirus 1 [2]): inactive
- Activity (Vaccinia virus): inactive
- Activity [3]: inactive
- Activity (Human betaherpesvirus 5 [4]): inactive
- Activity (Human betaherpesvirus 5 [5]): inactive
- Activity (Human alphaherpesvirus 3 [6]): inactive
- Activity (Human alphaherpesvirus 3 [7]): inactive
- Activity (Human respirovirus 3): inactive
- Activity [8]: inactive
- Activity (Sindbis virus): inactive
- Activity (Coxsackievirus B4 [9]): inactive
- Activity (Punta Toro virus): inactive
- Activity [10]: inactive
- Activity (Coxsackievirus B4 [11]): inactive
- Activity [12]: inactive
- Activity (Felid alphaherpesvirus 1): inactive
- Activity (Feline coronavirus): inactive
- Activity [13]: inactive
- Activity [14]: inactive
- CC50 (HEL): > 100 µM
- CC50 (HeLa): > 250 µM
- CC50 (CCRF-CEM): > 250 µM
- CC50 (L1210): ≥ 250 µM

Compound: CCOC(=O)C1=C[C@@H](OC(CC)CC)[C@H](NC(C)=O)[C@@H](N)C1
- Activity (Human alphaherpesvirus 1 [1]): inactive
- Activity (Human alphaherpesvirus 2): inactive
- Activity (Human alphaherpesvirus 1 [2]): inactive
- Activity (Vaccinia virus): inactive
- Activity [3]: inactive
- Activity (Human betaherpesvirus 5 [4]): inactive
- Activity (Human betaherpesvirus 5 [5]): inactive
- Activity (Human alphaherpesvirus 3 [6]): inactive
- Activity (Human alphaherpesvirus 3 [7]): inactive
- Activity (Human respirovirus 3): inactive
- Activity [8]: inactive
- Activity (Sindbis virus): inactive
- Activity (Coxsackievirus B4 [9]): inactive
- Activity (Punta Toro virus): inactive
- Activity [10]: inactive
- Activity (Coxsackievirus B4 [11]): inactive
- Activity [12]: inactive
- Activity (Felid alphaherpesvirus 1): inactive
- Activity (Feline coronavirus): inactive
- Activity [13]: inactive
- Activity [14]: inactive

Compound: NC(=O)c1ncn([C@@H]2O[C@H](CO)[C@@H](O)[C@H]2O)n1
- Activity (Human alphaherpesvirus 1 [1]): inactive
- Activity (Human alphaherpesvirus 2): inactive
- Activity (Human alphaherpesvirus 1 [2]): inactive
- Activity (Vaccinia virus): inactive
- Activity [3]: inactive
- Activity (Human betaherpesvirus 5 [4]): inactive
- Activity (Human betaherpesvirus 5 [5]): inactive
- Activity (Human alphaherpesvirus 3 [6]): inactive
- Activity (Human alphaherpesvirus 3 [7]): inactive
- Activity (Human respirovirus 3): inactive
- Activity [8]: inactive
- Activity (Sindbis virus): inactive
- Activity (Coxsackievirus B4 [9]): inactive
- Activity (Punta Toro virus): inactive
- Activity [10]: inactive
- Activity (Coxsackievirus B4 [11]): inactive
- Activity [12]: inactive
- Activity (Felid alphaherpesvirus 1): inactive
- Activity (Feline coronavirus): inactive
- Activity [13]: inactive
- Activity [14]: inactive

Compound: Nc1ccn(C[C@@H](CO)OCP(=O)(O)O)c(=O)n1
- Activity (Human alphaherpesvirus 1 [1]): inactive
- Activity (Human alphaherpesvirus 2): inactive
- Activity (Human alphaherpesvirus 1 [2]): inactive
- Activity (Vaccinia virus): inactive
- Activity [3]: inactive
- Activity (Human betaherpesvirus 5 [4]): inactive
- Activity (Human betaherpesvirus 5 [5]): inactive
- Activity (Human alphaherpesvirus 3 [6]): inactive
- Activity (Human alphaherpesvirus 3 [7]): inactive
- Activity (Human respirovirus 3): inactive
- Activity [8]: inactive
- Activity (Sindbis virus): inactive
- Activity (Coxsackievirus B4 [9]): inactive
- Activity (Punta Toro virus): inactive
- Activity [10]: inactive
- Activity (Coxsackievirus B4 [11]): inactive
- Activity [12]: inactive
- Activity (Felid alphaherpesvirus 1): inactive
- Activity (Feline coronavirus): inactive
- Activity [13]: inactive
- Activity [14]: inactive

Compound: Nc1nc2c(ncn2COC(CO)CO)c(=O)[nH]1
- Activity (Human alphaherpesvirus 1 [1]): inactive
- Activity (Human alphaherpesvirus 2): inactive
- Activity (Human alphaherpesvirus 1 [2]): inactive
- Activity (Vaccinia virus): inactive
- Activity [3]: inactive
- Activity (Human betaherpesvirus 5 [4]): inactive
- Activity (Human betaherpesvirus 5 [5]): inactive
- Activity (Human alphaherpesvirus 3 [6]): inactive
- Activity (Human alphaherpesvirus 3 [7]): inactive
- Activity (Human respirovirus 3): inactive
- Activity [8]: inactive
- Activity (Sindbis virus): inactive
- Activity (Coxsackievirus B4 [9]): inactive
- Activity (Punta Toro virus): inactive
- Activity [10]: inactive
- Activity (Coxsackievirus B4 [11]): inactive
- Activity [12]: inactive
- Activity (Felid alphaherpesvirus 1): inactive
- Activity (Feline coronavirus): inactive
- Activity [13]: inactive
- Activity [14]: inactive

Compound: Nc1nc2c(ncn2COCCO)c(=O)[nH]1
- Activity (Human alphaherpesvirus 1 [1]): inactive
- Activity (Human alphaherpesvirus 2): inactive
- Activity (Human alphaherpesvirus 1 [2]): inactive
- Activity (Vaccinia virus): inactive
- Activity [3]: inactive
- Activity (Human betaherpesvirus 5 [4]): inactive
- Activity (Human betaherpesvirus 5 [5]): inactive
- Activity (Human alphaherpesvirus 3 [6]): inactive
- Activity (Human alphaherpesvirus 3 [7]): inactive
- Activity (Human respirovirus 3): inactive
- Activity [8]: inactive
- Activity (Sindbis virus): inactive
- Activity (Coxsackievirus B4 [9]): inactive
- Activity (Punta Toro virus): inactive
- Activity [10]: inactive
- Activity (Coxsackievirus B4 [11]): inactive
- Activity [12]: inactive
- Activity (Felid alphaherpesvirus 1): inactive
- Activity (Feline coronavirus): inactive
- Activity [13]: inactive
- Activity [14]: inactive

Compound: Nc1ncnc2c1ncn2C[C@H](O)CO
- Activity (Human alphaherpesvirus 1 [1]): inactive
- Activity (Human alphaherpesvirus 2): inactive
- Activity (Human alphaherpesvirus 1 [2]): inactive
- Activity (Vaccinia virus): inactive
- Activity [3]: inactive
- Activity (Human betaherpesvirus 5 [4]): inactive
- Activity (Human betaherpesvirus 5 [5]): inactive
- Activity (Human alphaherpesvirus 3 [6]): inactive
- Activity (Human alphaherpesvirus 3 [7]): inactive
- Activity (Human respirovirus 3): inactive
- Activity [8]: inactive
- Activity (Sindbis virus): inactive
- Activity (Coxsackievirus B4 [9]): inactive
- Activity (Punta Toro virus): inactive
- Activity [10]: inactive
- Activity (Coxsackievirus B4 [11]): inactive
- Activity [12]: inactive
- Activity (Felid alphaherpesvirus 1): inactive
- Activity (Feline coronavirus): inactive
- Activity [13]: inactive
- Activity [14]: inactive

Compound: O=c1[nH]c(=O)n([C@H]2C[C@H](O)[C@@H](CO)O2)cc1/C=C/Br
- Activity (Human alphaherpesvirus 1 [1]): inactive
- Activity (Human alphaherpesvirus 2): inactive
- Activity (Human alphaherpesvirus 1 [2]): inactive
- Activity (Vaccinia virus): inactive
- Activity [3]: inactive
- Activity (Human betaherpesvirus 5 [4]): inactive
- Activity (Human betaherpesvirus 5 [5]): inactive
- Activity (Human alphaherpesvirus 3 [6]): inactive
- Activity (Human alphaherpesvirus 3 [7]): inactive
- Activity (Human respirovirus 3): inactive
- Activity [8]: inactive
- Activity (Sindbis virus): inactive
- Activity (Coxsackievirus B4 [9]): inactive
- Activity (Punta Toro virus): inactive
- Activity [10]: inactive
- Activity (Coxsackievirus B4 [11]): inactive
- Activity [12]: inactive
- Activity (Felid alphaherpesvirus 1): inactive
- Activity (Feline coronavirus): inactive
- Activity [13]: inactive
- Activity [14]: inactive
